VLA-4 inh – inhibition in a human VLA-4 binding assay; 330,000 compounds, 0.2% hits; VLA-4 expressing cells, ligand binding flow cytometry; inhibition, % (about 7 µM as worked out from the volumes in the protocol); P13612; in the data active means inhibition above about 50%
UPR XBP1 act – activators of adaptive arm of unfolded protein response (XBP1); activation, % at 20 µM; CHO-XBP1 luciferase reporter, IRE1-XBP1 UPR activation, luminescence; percent of tunicamycin response, DMSO as zero; 330,000 compounds, 0.33% hits;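 active means versus positive control, 20 µM dose yields 30% or more activation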;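 further: 100% = tunicamycin at 10 µg/mL and 0% = DMSO only wells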
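Test system: CHO-XBP1 luciferase reporter cells | Buffer or medium: Serum-containing F12 medium, 10% FBS | Schedule: 6 h compound exposure at 37 °C, 5% CO2 | Detection: Steady-Glo luciferase glow luminescence, 10 min after reagent addition | Read-out basis: Activation, % of tunicamycin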
B2AR ag – human beta-2 adrenergic receptor agonism by FAP; P07550; Am2.2-beta2AR cells, FAP receptor internalization, flow cytometry; response, % (no concentration beside the values); 340,000 compounds, 0.43% hits; AID 504454;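 active means response above a set limit, near 3 SD of response in nonfluorescent compounds, cut at about 42% in these data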
UPR CHOP act – activators of apoptotic arm of unfolded protein response (CHOP). CHO-CHOP luciferase reporter, UPR activation, luminescence; percent of tunicamycin response over DMSO baseline. activation, % at 10 µM. 330,000 compounds, 0.34% hits;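 active means at 10 µM dose, activation of 40% or more, normalized to positive control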;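 further: 100% = tunicamycin at 10 µg/mL and 0% = DMSO alone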
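measured by = luciferase luminescence | assay system = CHO-CHOP cells, stable luciferase reporter of PERK-eIF2a-CHOP signalling | amount = 500 reporter cells seeded per well | timing = 6 h compound exposure at 37 °C after overnight seeding | controls = positive tunicamycin 10 µg/mL, negative DMSO alone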
CHOP inh – inhibitors of CHOP induction in ER stress response. inhibition, % at 10 µM. CHO-K1 CHOP-promoter luciferase, tunicamycin-induced, 15-18 h. 220,000 compounds, 3.8% hits;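 active means compounds that reduced the stress-induced luciferase reporter signal by more than about 70% of percent inhibition, limit read from the data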;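 further: 0% = tunicamycin plus vehicle and 100% = wells without tunicamycin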
UPR CHOP confirm – confirmation of apoptotic unfolded protein response (CHOP) activators; 1,000 compounds, 64% hits; activation, % at 10 µM; AID 463112; shares compounds with UPR CHOP act; CHO-CHOP cells, CHOP-luciferase reporter luminescence; percent of tunicamycin response, DMSO as zero; in the data active means activation above about 33%;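 further: 0% = DMSO wells and 100% = tunicamycin 10 µg/mL wells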
* = called active by the depositor; i = inactive; · = no result given. This excerpt belongs to a sample that is enriched for hits.

SMILES | VLA-4 inh | UPR XBP1 act | B2AR ag | UPR CHOP act | CHOP inh | UPR CHOP confirm
COc1ccccc1OCC(=O)Nc1ccccc1C(=O)NCc1ccco1 | 3 | -3 | -4 | -2 | -33 | ·
CCc1ccc(OCC(=O)O/N=C(\N)c2ccncc2)c(Br)c1 | 7 | 0 | -7 | 7 | · | ·
CCOC(=O)N1CCN(Cc2cc(Cl)c3cccnc3c2O)CC1 | 1 | 19 | · | 105* | 83* | 116*
O=C(COc1ccccc1Cl)Nc1nnc(S(=O)(=O)N2CCCC2)s1 | 0 | -1 | 10 | -1 | · | ·
COc1ccc(/C=C/C(=O)Oc2ccc(C)cc2)cc1 | -1 | 29 | -1 | 43* | · | 40*
CC(=O)/C(=C/c1ccccc1)C(=O)Nc1ccccc1C | 30 | -3 | 43* | 46* | -77 | 64*
CC(C)(C)c1ccc(OCc2ccc(C(=O)N/N=C/c3ccc(O)c(O)c3)cc2)cc1 | -2 | 20 | 7 | 41* | 28 | 27
Oc1ccc(/C=N/N2CCCCC2)cc1O | 5 | 5 | 4 | 179* | · | 38*
CCCC(=O)NC(c1ccccc1)c1ccc2cccnc2c1O (stereo not drawn) | 4 | 3 | 7 | 51* | · | 26
Cc1ccc(N2CCN(S(=O)(=O)c3ccc4c(c3)NC(=O)C(C)C(=O)N4)CC2C)cc1 (stereo not drawn) | -9 | -2 | 4 | 0 | · | ·
COc1cc(/C=C2/C(=N)N3C=CSC3=NC2=O)ccc1OCCCOc1ccccc1C | 5 | 18 | -2 | 2 | 0 | ·
CC1CN(C(=O)COC(=O)Cc2c(F)cccc2Cl)CC(C)O1 (stereo not drawn) | 19 | 0 | 2 | -2 | · | ·
CCCc1ccc2oc(C(=O)N3CCCC3)c(C)c2c1 | 17 | 2 | 2 | 7 | · | ·
CCOC(=O)/C(C#N)=C/c1ccc(OCC(=O)Nc2cc(C)ccc2C)c(OC)c1 | 1 | -2 | 2 | 1 | -12 | ·
CC(NCc1ccc(-c2ccccc2)cc1)C(O)c1ccccc1 (stereo not drawn) | 27 | 2 | 3 | 2 | 30 | ·
CCCCOc1ccc(N2C(=O)CC(N(O)c3ccccc3)C2=O)cc1 (stereo not drawn) | -9 | 4 | 1 | 146* | 8 | 165*
COc1cc(/C=N/N(c2ccccc2)c2ccccc2)ccc1O | 12 | 0 | 2 | 6 | · | ·
COc1ccc(Nc2cc(=O)n(C3CCCCC3)c(=O)[nH]2)c(OC)c1 | 16 | -1 | 1 | -1 | 23 | ·
CCCCN(C)C(=O)Cn1nc(Cc2ccncc2)c2ccccc2c1=O | 3 | 0 | -9 | 1 | · | ·
COc1ccc(C2C3=C(CC(C)(C)CC3=O)Oc3ncn(Cc4ccco4)c(=N)c32)cc1 (stereo not drawn) | 9 | 0 | -746 | 44* | 38 | 0
COc1cccc2sc(Nc3nc(-c4ccccn4)cs3)nc12 | -26 | 9 | 20 | 624* | · | 425*
CCCCNC1C(CC)C(CCC)C(C#N)(C#N)C1(C#N)C#N (stereo not drawn) | 3 | -8 | 21 | 74* | -10 | 34*
CCOC(=O)C(CC)(CC)C(=O)/C=C/c1cccc(Br)c1 | 1 | 3 | 15 | 54* | · | 70*
O=C1C(Cl)=C(NC(=O)c2ccccc2)C(=O)C(Cl)=C1NC(=O)c1ccccc1 | 24 | -11 | 56* | 86* | · | 50*
CCN(C(=O)CSc1ccccn1)C1CCCCC1 | 14 | 1 | -11 | 2 | · | ·
SMILES | VLA-4 inh | UPR XBP1 act | B2AR ag | UPR CHOP act | CHOP inh | UPR CHOP confirm
CCOC(=O)c1c(C)[nH]c(C(=O)OCc2csc(CC(=O)Nc3ccccc3C)n2)c1C | -1 | -4 | 7 | 1 | · | ·
O=C(Nc1nc(-c2ccccn2)cs1)c1ccc(Br)s1 | 7 | 17 | 8 | 60* | -29 | 42*
COc1ccc(C(C[N+](=O)[O-])c2c(C)[nH]n(-c3ccccc3)c2=O)cc1 (stereo not drawn) | 27 | -7 | 13 | 89* | · | 0
COc1ccccc1OCC(=O)N(Cc1nnc(-c2ccccc2Cl)o1)C1CC1 | 31 | -2 | -4 | 3 | · | ·
O=C(O)c1cc(S(=O)(=O)N2CCN(S(=O)(=O)c3ccc4ccccc4c3)CC2)ccc1Br | 9 | 0 | -6 | 1 | · | ·
CC1CCCCN1c1ncnc(N)c1[N+](=O)[O-] (stereo not drawn) | -2 | -2 | 1 | -1 | 38 | ·
COc1cc(NC(=O)c2ccco2)c(OC)cc1NC(=O)CCC(=O)Nc1cc(C)ccc1C | 6 | -2 | -7 | 1 | 11 | ·
Cc1cc(C(=O)CCl)c(C)n1-c1cccc([N+](=O)[O-])c1 | 9 | -3 | 6 | 174* | 104* | 31
CC(C)(C)c1ccc(/C=C(\c2nc3ccccc3[nH]2)S(=O)(=O)c2ccccc2)cc1 | 0 | 11 | 21 | 56* | · | 71*
O=C(/C=C/c1ccc(O)c(O)c1)c1ccccc1O | -1 | 5 | 14 | 93* | -127 | 81*
Cc1ccc(S(=O)(=O)NCC(C)n2nc(C)cc2C)cc1 (stereo not drawn) | -1 | 0 | 0 | 1 | · | ·
Cc1cccc(CSc2cccc3cccnc23)c1 | -8 | 5 | 21 | 407* | 0 | 254*
COc1ccc2c(c1)C(C)=CC(C)(C)N2C(=O)C(C)N1C(=O)c2ccccc2C1=O (stereo not drawn) | 24 | -3 | 5 | -1 | 4 | ·
O=C(N/N=C/c1ccc(Cl)cc1Cl)c1ccncc1 | 4 | 0 | 4 | 2 | · | ·
O=C1CC2(CCCC2)C(=O)N1CN1CCN(S(=O)(=O)c2ccc(Cl)c(Cl)c2)CC1 | 3 | -3 | 10 | 1 | · | ·
Nc1sc(-c2ccccc2)cc1-c1n[nH]c(=S)n1C1CCCCC1 | 31 | 4 | -6 | -1 | -20 | ·
[S-]c1nnc(-c2ccc(Br)cc2)n1-c1ccccc1.[Zn+2] | 5 | -3 | -2 | 6 | · | ·
O=C(c1ccc2oc(Cc3ccc(Cl)cc3)nc2c1)N1CC[C@H](O)C1 | 0 | -6 | -4 | -2 | · | ·
O=C1C=CC(=O)N1c1cccc(-c2ccccc2)c1 | 27 | -7 | 97* | 82* | 20 | 10
COc1cccc2sc(Nc3nnc(-c4cccs4)o3)nc12 | 7 | 5 | 8 | 55* | · | 60*
COc1ccc2c(C(=O)CCl)c[nH]c2c1 | -38 | -5 | 9 | 238* | -149 | 205*
COc1ccc(C(=O)Nc2ccccc2C(=O)N/N=C/c2ccccn2)cc1OC | 3 | 9 | 5 | 101* | 51 | 100*
Fc1ccc(NC(=S)Nc2nccs2)cc1 | 18 | 9 | 2 | 75* | -217 | 80*

Screening results deposited in PubChem by several laboratories.
